Test results from ChEMBL document CHEMBL1144013, “Indol-3-yl-tetramethylcyclopropyl ketones: effects of indole ring substitution on CB2 cannabinoid receptor activity” (J Med Chem, 2008).
pEC50, pKi: −log10 of the molar value.

What was measured:
[1] = molecular target: T1, Cannabinoid receptor 2 (Homo sapiens, UniProt P34972); test: Agonist activity at human recombinant CB2 receptor expressed in HEK cells assessed as calcium mobilization by FLIPR; type: functional, cell-based, HEK293
In short: (§1)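 HEK cells stably coexpressing human CB2 and chimeric Gαq/o5 protein, seeded 75,000/well one day before; no-wash calcium dye.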

[2] = organism: Homo sapiens; test: Selectivity for human recombinant CB2 receptor over human recombinant CB1 receptor
In short: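 Ki ratio from [3H]CP-55940 (0.5 nM) competition binding: human CB1 membranes from stably expressing […] cells versus human CB2 membranes from stably expressing HEK cells. Tris-HCl pH 7.4 buffer with EDTA, MgCl2, BSA; 90 min at 30 °C; filtration counting; nonspecific with 10 µM unlabeled ligand; ≥3 experiments in duplicate.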

[3] = molecular target: T1, Cannabinoid receptor 2; test: Agonist activity at human recombinant CB2 receptor expressed in HEK cells assessed as calcium mobilization by FLIPR relative to CP-55940; type: functional, cell-based; conditions: HEK293; in short: as §1
[4] = molecular target: T1, Cannabinoid receptor 2; test: Displacement of [3H]CP-55940 from human recombinant CB2 receptor expressed in HEK cells; type: cell-based, HEK293; conditions: for pKi: read-out: Ki; for Ki: read-out: Log Ki (converted)
[5] = molecular target: Cannabinoid receptor 1 (Homo sapiens, UniProt P21554); test: Displacement of [3H]CP-55940 from human recombinant CB1 receptor expressed in HEK cells; type: cell-based, HEK293; conditions: for pKi: read-out: Ki; for Ki: read-out: Log Ki (converted)
Sequence of Cannabinoid receptor 1 (P21554 whole entry): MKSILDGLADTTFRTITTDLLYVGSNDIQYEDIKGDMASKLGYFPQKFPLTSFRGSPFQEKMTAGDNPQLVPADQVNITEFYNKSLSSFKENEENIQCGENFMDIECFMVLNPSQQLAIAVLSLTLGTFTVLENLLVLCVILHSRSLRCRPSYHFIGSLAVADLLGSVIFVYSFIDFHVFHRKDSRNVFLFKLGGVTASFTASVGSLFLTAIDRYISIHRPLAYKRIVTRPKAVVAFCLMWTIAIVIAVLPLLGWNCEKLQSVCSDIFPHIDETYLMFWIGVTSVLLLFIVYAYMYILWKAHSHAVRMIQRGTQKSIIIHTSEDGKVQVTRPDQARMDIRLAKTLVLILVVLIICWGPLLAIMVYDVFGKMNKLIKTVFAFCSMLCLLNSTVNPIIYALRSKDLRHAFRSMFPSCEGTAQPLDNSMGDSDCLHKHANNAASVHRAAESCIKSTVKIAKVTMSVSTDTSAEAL

T1 sequence (P34972 whole entry): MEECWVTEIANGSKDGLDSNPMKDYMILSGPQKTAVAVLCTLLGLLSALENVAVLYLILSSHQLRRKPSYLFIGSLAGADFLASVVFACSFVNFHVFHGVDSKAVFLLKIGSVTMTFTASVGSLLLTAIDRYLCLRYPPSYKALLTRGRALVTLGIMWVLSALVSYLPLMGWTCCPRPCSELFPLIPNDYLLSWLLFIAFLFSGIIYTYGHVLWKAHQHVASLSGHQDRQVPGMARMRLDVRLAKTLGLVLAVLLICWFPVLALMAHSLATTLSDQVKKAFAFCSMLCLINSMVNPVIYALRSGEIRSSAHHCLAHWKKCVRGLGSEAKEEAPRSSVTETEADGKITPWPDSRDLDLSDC

Row | SMILES | pEC50 [1] | Ratio Ki [2] | Activity [3] [%] | pKi [4] | pKi [5] | Ki [5] [nM] | pKi ([5]; hek293) | pKi ([4]; hek293) | Ki [4] [nM]
1 | Cc1c(C(=O)C2C(C)(C)C2(C)C)c2ccccc2n1CCN1CCOCC1 | 6.64 | > 370 | 60 | 7.57 | < 5.00 | – | – | – | –
2 | CC1(C)C(C(=O)c2cn(CCN3CCOCC3)c3cccc(N)c23)C1(C)C | 7.30 | > 109 | 41 | 7.49 | < 5.46 | > 3470 | – | – | –
3 | CC1(C)C(C(=O)c2cn(CC3CCOCC3)c3cc(S(C)(=O)=O)ccc23)C1(C)C | < 5.00 | 423 | – | 8.52 | 5.90 | – | – | – | –
4 | COc1ccc2c(c1)c(C(=O)C1C(C)(C)C1(C)C)cn2CCN1CCOCC1 | < 5.00 | > 15 | – | 6.63 | < 5.46 | > 3470 | – | – | –
5 | CC1(C)C(C(=O)c2cn(CC3CCOCC3)c3ccccc23)C1(C)C | 8.15 | – | 133 | 9.68 | – | – | – | – | –
6 | COc1ccc2c(c1)c(C(=O)C1C(C)(C)C1(C)C)cn2CC1CCOCC1 | 7.21 | 61 | 35 | 8.34 | 6.55 | – | – | – | –
7 | CC1(C)C(C(=O)c2cn(CC3CCOCC3)c3cc(C(F)(F)F)ccc23)C1(C)C | < 5.00 | 20 | – | 8.46 | 7.15 | – | – | – | –
8 | CC1(C)C(C(=O)c2cn(CCN3CCOCC3)c3cc(OCc4ccccc4)ccc23)C1(C)C | < 5.00 | – | – | 8.54 | – | – | – | – | –
9 | COC(=O)c1ccc2c(C(=O)C3C(C)(C)C3(C)C)cn(CC3CCOCC3)c2c1 | < 5.00 | – | – | 8.85 | – | – | – | – | –
10 | COCc1ccc2c(c1)c(C(=O)C1C(C)(C)C1(C)C)cn2CC1CCOCC1 | 7.39 | – | 50 | 7.59 | – | – | – | – | –
11 | CC1(C)C(C(=O)c2cn(CC3CCOCC3)c3ccc(C#N)cc23)C1(C)C | 6.65 | – | 65 | 7.52 | – | – | – | – | –
12 | COc1cc2c(cc1OCc1ccccc1)c(C(=O)C1C(C)(C)C1(C)C)cn2CC1CCOCC1 | < 5.00 | – | – | 8.74 | – | – | – | – | –
13 | CC1(C)C(C(=O)c2cn(CC3CCOCC3)c3cc(CN)ccc23)C1(C)C | < 5.00 | > 16 | – | 7.21 | < 6.00 | – | – | – | –
14 | CC1(C)C(C(=O)c2cn(CC3CCOCC3)c3ccc(-c4ccccc4)cc23)C1(C)C | < 5.00 | – | – | 7.24 | – | – | – | – | –
15 | CC1(C)C(C(=O)c2cn(CC3CCOCC3)c3c(F)c(F)c(F)c(F)c23)C1(C)C | 7.43 | 13 | 88 | 8.30 | 7.18 | – | – | – | –
16 | CC1(C)C(C(=O)c2cn(CC3CCOCC3)c3cc4c(cc23)OCO4)C1(C)C | 7.74 | – | 62 | 9.00 | – | – | – | – | –
17 | CC1(C)C(C(=O)c2cn(CC3CCOCC3)c3ccc(N)cc23)C1(C)C | 8.00 | 108 | 80 | 8.03 | – | > 1000 | < 6.00 | – | –
18 | CCCn1c(C)c(C(=O)c2cccc3ccccc23)c2ccccc21 | – | – | 75 | – | – | – | – | – | –
19 | CC1(C)C(C(=O)c2cn(CC3CCOCC3)c3ccc(CN)cc23)C1(C)C | < 5.00 | – | – | < 6.00 | < 5.00 | – | – | – | –
20 | CC1(C)C(C(=O)c2cn(CCN3CCOCC3)c3ccc(OCc4ccccc4)cc23)C1(C)C | < 5.00 | – | – | – | < 5.00 | – | – | < 6.00 | > 1000
21 | CC1(C)C(C(=O)c2cn(CC3CCOCC3)c3cc(O)ccc23)C1(C)C | 7.82 | > 353 | 107 | 8.07 | < 5.52 | > 3020 | – | – | –
22 | CC1(C)C(C(=O)c2cn(CC3CCOCC3)c3c(OCc4ccccc4)cccc23)C1(C)C | < 5.00 | 353 | – | 8.51 | 5.96 | – | – | – | –
23 | CC1(C)C(C(=O)c2cn(CC3CCOCC3)c3cc(O)c(O)cc23)C1(C)C | 7.68 | – | 106 | 7.68 | – | – | – | – | –

Row | SMILES | pEC50 [1] | Ratio Ki [2] | Activity [3] [%] | pKi [4] | pKi [5] | Ki [5] [nM] | pKi ([5]; hek293) | pKi ([4]; hek293) | Ki [4] [nM]
24 | CC1(C)C(C(=O)c2cn(CC3CCOCC3)c3ccc(O)cc23)C1(C)C | 8.15 | – | 78 | 8.72 | – | – | – | – | –
25 | CC1(C)C(C(=O)c2cn(CC3CCOCC3)c3cccc(OCc4ccccc4)c23)C1(C)C | 6.42 | > 1080 | 45 | 8.03 | < 5.00 | – | – | – | –
26 | CC1(C)C(C(=O)c2cn(CCN3CCOCC3)c3cc(O)ccc23)C1(C)C | 6.73 | > 92 | 62 | 6.96 | < 5.00 | – | – | – | –
27 | Cc1ccc2c(C(=O)C3C(C)(C)C3(C)C)cn(CC3CCOCC3)c2c1 | < 5.00 | – | – | 9.82 | – | – | – | – | –
28 | CC1(C)C(C(=O)c2cn(CC3CCOCC3)c3cc(Cl)ccc23)C1(C)C | 8.00 | – | 60 | 8.60 | – | – | – | – | –
29 | CC1(C)C(C(=O)c2cn(CCN3CCOCC3)c3cccc([N+](=O)[O-])c23)C1(C)C | < 5.00 | > 34 | – | 6.53 | < 5.00 | – | – | – | –
30 | COC(=O)c1ccc2c(c1)c(C(=O)C1C(C)(C)C1(C)C)cn2CC1CCOCC1 | < 5.00 | > 42 | – | 6.62 | < 5.00 | – | – | – | –
31 | COc1cccc2c(C(=O)C3C(C)(C)C3(C)C)cn(CC3CCOCC3)c12 | < 5.00 | – | – | 9.92 | – | – | – | – | –
32 | CC1(C)C(C(=O)c2cn(CC3CCOCC3)c3cc(C#N)ccc23)C1(C)C | 7.35 | – | 67 | 8.30 | – | – | – | – | –
33 | CC1(C)C(C(=O)c2cn(CC3CCOCC3)c3ccc(OCc4ccccc4)cc23)C1(C)C | < 5.00 | 183 | – | 8.89 | 6.62 | – | – | – | –
34 | COc1ccc2c(C(=O)C3C(C)(C)C3(C)C)cn(CCN3CCOCC3)c2c1 | < 5.00 | – | – | – | – | – | – | – | 1.58
35 | CN1CCCCC1Cn1cc(C(=O)c2cc([N+](=O)[O-])ccc2I)c2ccccc21 (configuration not stated) | < 5.00 | 110 | – | 7.94 | 5.90 | – | – | – | –
36 | CC1(C)C(C(=O)c2cn(CC3CCOCC3)c3cc(Br)ccc23)C1(C)C | < 5.00 | – | – | 9.19 | – | – | – | – | –
37 | CC1(C)C(C(=O)c2cn(CC3CCOCC3)c3ccc(OCCCCBr)cc23)C1(C)C | < 5.00 | > 139 | – | 7.14 | < 5.00 | – | – | – | –
38 | CC1(C)C(C(=O)c2cn(CCN3CCOCC3)c3cccc(NS(C)(=O)=O)c23)C1(C)C | < 5.00 | – | – | < 6.00 | – | – | – | – | –
39 | CC1(C)C(C(=O)c2cn(CCN3CCOCC3)c3ccc(O)cc23)C1(C)C | < 5.00 | > 109 | – | 7.04 | < 5.00 | – | – | – | –
40 | CC1(C)C(C(=O)c2cn(CC3CCOCC3)c3cc(OCc4ccccc4)ccc23)C1(C)C | 6.87 | – | 45 | 9.06 | – | – | – | – | –
41 | CC(=O)Nc1cccc2c1c(C(=O)C1C(C)(C)C1(C)C)cn2CCN1CCOCC1 | < 5.00 | – | – | < 6.00 | < 5.66 | > 2190 | – | – | –
42 | CC1(C)C(C(=O)c2cn(CC3CCOCC3)c3c(O)cccc23)C1(C)C | < 5.00 | – | – | 8.49 | – | – | – | – | –
43 | COc1ccc2c(C(=O)C3C(C)(C)C3(C)C)cn(CC3CCOCC3)c2c1 | < 5.00 | 78 | – | 9.29 | 7.40 | – | – | – | –
44 | CC1(C)C(C(=O)c2cn(CC3CCOCC3)c3ccc(OCCCCO)cc23)C1(C)C | < 5.00 | > 38 | – | 6.59 | < 5.00 | – | – | – | –
45 | COc1cc2c(cc1O)c(C(=O)C1C(C)(C)C1(C)C)cn2CC1CCOCC1 | < 5.00 | – | – | 9.15 | – | – | – | – | –
